Laboratory results reported in ChEMBL document CHEMBL4004831, “Naphthalene diimide-polyamine hybrids as antiproliferative agents: Focus on the architecture of the polyamine chains” (Eur J Med Chem, 2017).
Blank lines part the entries; values can stand above or below the molecule they belong to.

Assays:
Homo sapiens = species on record: Homo sapiens; test: Stabilization of 5'Dabcyl/3'FAM labeled human telomeric sequence G-quadruplex DNA assessed as increase in melting temperature at 2.5 uM pretreated for 5 mins at 30 degreeC followed by 5 mins incubation at 95 degreeC by fluorescence assay
Outline: (§1)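 FRET melting in LiP buffer (10 mM LiOH, 50 mM KCl, pH 7.0 with H3PO4), ex 488 nm, em 520 nm. Samples were held 5 min at 30 °C, heated at 1 °C/min to 95 °C, held 5 min, then re-annealed. Tm came from first derivatives; ΔTm = shift with ligand at 2.5; at least three runs.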

[1] = Stabilization of 5'Dabcyl/3'FAM labeled duplex DNA (unknown origin) assessed as increase in melting temperature at 2.5 uM pretreated for 5 mins at 30 degreeC followed by 5 mins incubation at 95 degreeC by fluorescence assay; outline: as §1
CCRF-CEM = test: Growth inhibition of human CCRF-CEM cells incubated for 48 hrs by sulforhodamine B assay; assay type: functional
HL-60 = test: Growth inhibition of human HL60 cells incubated for 48 hrs by sulforhodamine B assay; assay type: functional; settings: HL-60, 48 h
K562 = test: Growth inhibition of human K562 cells incubated for 48 hrs by sulforhodamine B assay; assay type: functional; settings: K562, 48 h
MOLT-4 = test: Growth inhibition of human MOLT4 cells incubated for 48 hrs by sulforhodamine B assay; assay type: functional; settings: MOLT-4, 48 h
RPMI-8226 = test: Growth inhibition of human RPMI8226 cells incubated for 48 hrs by sulforhodamine B assay; assay type: functional; settings: RPMI-8226, 48 h
A549 = test: Growth inhibition of human A549/ATCC cells incubated for 48 hrs by sulforhodamine B assay; assay type: functional; settings: A549, 48 h
NCI-H226 = test: Growth inhibition of human NCI-H226 cells incubated for 48 hrs by sulforhodamine B assay; assay type: functional; settings: NCI-H226, 48 h
NCI-H23 = test: Growth inhibition of human NCI-H23 cells incubated for 48 hrs by sulforhodamine B assay; assay type: functional; settings: NCI-H23, 48 h
NCI-H460 = test: Growth inhibition of human NCI-H460 cells incubated for 48 hrs by sulforhodamine B assay; assay type: functional; settings: NCI-H460, 48 h
NCI-H522 = test: Growth inhibition of human NCI-H522 cells incubated for 48 hrs by sulforhodamine B assay; assay type: functional; settings: NCI-H522, 48 h
COLO 205 = test: Growth inhibition of human COLO205 cells incubated for 48 hrs by sulforhodamine B assay; assay type: functional; settings: COLO 205, 48 h
HCT-116 = test: Growth inhibition of human HCT116 cells incubated for 48 hrs by sulforhodamine B assay; assay type: functional; settings: HCT-116, 48 h
HCT-15 = test: Growth inhibition of human HCT15 cells incubated for 48 hrs by sulforhodamine B assay; assay type: functional; settings: HCT-15, 48 h
KM12 = test: Growth inhibition of human KM12 cells incubated for 48 hrs by sulforhodamine B assay; assay type: functional; settings: KM12, 48 h
SF-268 = test: Growth inhibition of human SF268 cells incubated for 48 hrs by sulforhodamine B assay; assay type: functional; settings: SF-268, 48 h
SF-295 = test: Growth inhibition of human SF295 cells incubated for 48 hrs by sulforhodamine B assay; assay type: functional; settings: SF-295, 48 h
SF-539 = test: Growth inhibition of human SF539 cells incubated for 48 hrs by sulforhodamine B assay; assay type: functional; settings: SF-539, 48 h
SNB-75 = test: Growth inhibition of human SNB75 cells incubated for 48 hrs by sulforhodamine B assay; assay type: functional; settings: SNB-75, 48 h
U-251 = test: Growth inhibition of human U251 cells incubated for 48 hrs by sulforhodamine B assay; assay type: functional; settings: U-251, 48 h
LOX IMVI = test: Growth inhibition of human LOXIMVI cells incubated for 48 hrs by sulforhodamine B assay; assay type: functional
Malme-3M = test: Growth inhibition of human MALME-3M cells incubated for 48 hrs by sulforhodamine B assay; assay type: functional
M14 = test: Growth inhibition of human M14 cells incubated for 48 hrs by sulforhodamine B assay; assay type: functional; settings: M14, 48 h
MDA-MB-435 = test: Growth inhibition of human MDA-MB-435 cells incubated for 48 hrs by sulforhodamine B assay; assay type: functional; settings: MDA-MB-435, 48 h
SK-MEL-2 = test: Growth inhibition of human SK-MEL-2 cells incubated for 48 hrs by sulforhodamine B assay; assay type: functional; settings: SK-MEL-2, 48 h
SK-MEL-28 = test: Growth inhibition of human SK-MEL-28 cells incubated for 48 hrs by sulforhodamine B assay; assay type: functional; settings: SK-MEL-28, 48 h
SK-MEL-5 = test: Growth inhibition of human SK-MEL-5 cells incubated for 48 hrs by sulforhodamine B assay; assay type: functional; settings: SK-MEL-5, 48 h
IGROV-1 = test: Growth inhibition of human IGROV1 cells incubated for 48 hrs by sulforhodamine B assay; assay type: functional; settings: IGROV-1, 48 h
OVCAR-4 = test: Growth inhibition of human OVCAR4 cells incubated for 48 hrs by sulforhodamine B assay; assay type: functional; settings: OVCAR-4, 48 h
OVCAR-5 = test: Growth inhibition of human OVCAR5 cells incubated for 48 hrs by sulforhodamine B assay; assay type: functional; settings: OVCAR-5, 48 h
OVCAR-8 = test: Growth inhibition of human OVCAR8 cells incubated for 48 hrs by sulforhodamine B assay; assay type: functional; settings: OVCAR-8, 48 h
SK-OV-3 = test: Growth inhibition of human SKOV3 cells incubated for 48 hrs by sulforhodamine B assay; assay type: functional; settings: SK-OV-3, 48 h
786-0 = test: Growth inhibition of human 786-0 cells incubated for 48 hrs by sulforhodamine B assay; assay type: functional; settings: 786-0, 48 h
A498 = test: Growth inhibition of human A498 cells incubated for 48 hrs by sulforhodamine B assay; assay type: functional; settings: A498, 48 h
CAKI-1 = test: Growth inhibition of human Caki1 cells incubated for 48 hrs by sulforhodamine B assay; assay type: functional; settings: CAKI-1, 48 h
SN12C = test: Growth inhibition of human SN12C cells incubated for 48 hrs by sulforhodamine B assay; assay type: functional
PC-3 = test: Growth inhibition of human PC3 cells incubated for 48 hrs by sulforhodamine B assay; assay type: functional; settings: PC-3, 48 h
DU-145 = test: Growth inhibition of human DU145 cells incubated for 48 hrs by sulforhodamine B assay; assay type: functional; settings: DU-145, 48 h
MCF7 = test: Growth inhibition of human MCF7 cells incubated for 48 hrs by sulforhodamine B assay; assay type: functional; settings: MCF7, 48 h
Hs-578T = test: Growth inhibition of human Hs 578T cells incubated for 48 hrs by sulforhodamine B assay; assay type: functional
BT-549 = test: Growth inhibition of human BT549 cells incubated for 48 hrs by sulforhodamine B assay; assay type: functional; settings: BT-549, 48 h
T47D = test: Growth inhibition of human T47D cells incubated for 48 hrs by sulforhodamine B assay; assay type: functional
MDA-MB-468 = test: Growth inhibition of human MDA-MB-468 cells incubated for 48 hrs by sulforhodamine B assay; assay type: functional; settings: MDA-MB-468, 48 h

ΔTm (Homo sapiens): 21.4 °C
ΔTm [1]: 6.7 °C
GI50 (CCRF-CEM): 425 nM
GI50 (HL-60): 438 nM
GI50 (K562): 301 nM
GI50 (MOLT-4): 584 nM
GI50 (RPMI-8226): 626 nM
GI50 (A549): 581 nM
GI50 (NCI-H226): 928 nM
GI50 (NCI-H23): 356 nM
GI50 (NCI-H460): 311 nM
GI50 (NCI-H522): 180 nM
GI50 (COLO 205): 168 nM
GI50 (HCT-116): 315 nM
GI50 (HCT-15): 1740 nM
GI50 (U-251): 328 nM
GI50 (MDA-MB-435): 213 nM
GI50 (SK-MEL-2): 229 nM
GI50 (SK-MEL-28): 390 nM
GI50 (SK-MEL-5): 156 nM
GI50 (OVCAR-4): 160 nM
GI50 (OVCAR-5): 2030 nM
GI50 (OVCAR-8): 288 nM
GI50 (SK-OV-3): 2110 nM
GI50 (786-0): 1170 nM
GI50 (PC-3): 564 nM
GI50 (DU-145): 693 nM
GI50 (MCF7): 200 nM
GI50 (BT-549): 1710 nM
GI50 (T47D): 214 nM
GI50 (MDA-MB-468): 133 nM
Structure (SMILES): COc1ccccc1CNCCCN1C(=O)c2ccc3c4c(ccc(c24)C1=O)C(=O)N(CCCNCCCCNCCCN)C3=O
GI50 (KM12): 340 nM
GI50 (SF-268): 338 nM
GI50 (SF-295): 1080 nM
GI50 (SF-539): 426 nM
GI50 (SNB-75): 752 nM
GI50 (LOX IMVI): 300 nM
GI50 (Malme-3M): 241 nM
GI50 (M14): 645 nM
GI50 (IGROV-1): 360 nM
GI50 (A498): 1340 nM
GI50 (CAKI-1): 2610 nM
GI50 (SN12C): 319 nM
GI50 (Hs-578T): 1360 nM

ΔTm (Homo sapiens): 12.9 °C
ΔTm [1]: 1.5 °C
GI50 (CCRF-CEM): 550 nM
GI50 (HL-60): 810 nM
GI50 (K562): 494 nM
GI50 (MOLT-4): 546 nM
GI50 (RPMI-8226): 1720 nM
GI50 (A549): 1220 nM
GI50 (NCI-H226): 1560 nM
GI50 (NCI-H23): 605 nM
GI50 (NCI-H460): 657 nM
GI50 (NCI-H522): 919 nM
GI50 (COLO 205): 233 nM
GI50 (HCT-116): 344 nM
GI50 (HCT-15): 550 nM
GI50 (U-251): 1240 nM
GI50 (MDA-MB-435): 200 nM
GI50 (SK-MEL-2): 1830 nM
GI50 (SK-MEL-28): 1590 nM
GI50 (SK-MEL-5): 288 nM
GI50 (OVCAR-4): 197 nM
GI50 (OVCAR-5): 1890 nM
GI50 (OVCAR-8): 491 nM
GI50 (SK-OV-3): 2360 nM
GI50 (786-0): 1530 nM
GI50 (PC-3): 1440 nM
GI50 (DU-145): 1780 nM
GI50 (MCF7): 333 nM
GI50 (BT-549): 1950 nM
GI50 (T47D): 976 nM
GI50 (MDA-MB-468): 289 nM
Structure (SMILES): COc1ccccc1CNCCCN1C(=O)c2ccc3c4c(ccc(c24)C1=O)C(=O)N(CCCOCCCCOCCCN)C3=O
GI50 (KM12): 1270 nM
GI50 (SF-268): 1430 nM
GI50 (SF-295): 1420 nM
GI50 (SF-539): 1680 nM
GI50 (SNB-75): 1790 nM
GI50 (LOX IMVI): 760 nM
GI50 (Malme-3M): 248 nM
GI50 (M14): 1090 nM
GI50 (IGROV-1): 1260 nM
GI50 (A498): 1320 nM
GI50 (CAKI-1): 1830 nM
GI50 (SN12C): 918 nM
GI50 (Hs-578T): 2020 nM
